The list is not random: actives were taken first. Their share in the collection is about 3.3%.
PRMT1 FP inh: PRMT1 methyltransferase inhibitors, primary screen, biochemical, fluorescence polarization; hit rate 1.3% among 370,000; recombinant PRMT1, activity-based probe fluorescence polarization; inhibition, % at 2.79 µM; Protein arginine N-methyltransferase 1 (Homo sapiens), Q99873;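 active = inhibition above about 21% made by adding two undisclosed values, limit read from the data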
mABHD4 FP: ABHD4 inhibitors, primary screen, biochemical, fluorescence polarization, mouse. (Lyso)-N-acylphosphatidylethanolamine lipase (Mus musculus), Q8VD66. purified mABHD4, FP-Rh probe fluorescence polarization. inhibition, % at 8.92 µM. hit rate 0.54% among 370,000. AID 720543, 2013;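 active = inhibition exceeding the mean over every tested compound plus 3 SD, cut at about 30% in these data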;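 note: 0% = plate median of compound wells and 100% = S159A mutant with DMSO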
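assay system = mABHD4 protein | compound dosing = single nominal dose of 8.92 µM, 0.89% DMSO final | read-out basis = percent inhibition of probe binding, normalized to plate controls | schedule = Enzyme–compound pre-incubation 45 min, then probe 60 min, both 25 °C | detection = fluorescence polarization, excitation 525 nm, emission 598 nm, BODIPY TMR filters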
rCAG binder: binders of r(CAG) RNA repeats, primary screen, biochemical, fluorescence | AID 651821, 2012 | inhibition, % at 3 µM | r(CAG) RNA repeat, TO-PRO-1 dye displacement fluorescence | hit rate 1.3% among 370,000;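 active = inhibition above the plate cutoff, the mean of all test compounds on that plate plus 3 SD, cut at about 35% in these data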;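 note: 0% = DMSO alone and 100% = 100 µM mitoxantrone as full dye displacement; higher means more dye released from RNA so lower well fluorescence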
SIAE inh: human SIAE inhibitors, primary screen, biochemical, fluorescence polarization, FP-Rh probe, 1536-well HTS; hit rate 0.69% among 370,000; inhibition, % at 9.66 µM; SIAE FP-Rh probe binding; AID 1053197, 2014; Sialate O-acetylesterase (Homo sapiens), Q9HAT2;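 active = inhibition above a cutoff: mean of compounds within the control limits plus 3 SD of those, cut at about 17% in these data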;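 note: 0% = plate median of compound wells and 100% = probe without SIAE protein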
Target sequence (Q9HAT2 whole entry, looked up): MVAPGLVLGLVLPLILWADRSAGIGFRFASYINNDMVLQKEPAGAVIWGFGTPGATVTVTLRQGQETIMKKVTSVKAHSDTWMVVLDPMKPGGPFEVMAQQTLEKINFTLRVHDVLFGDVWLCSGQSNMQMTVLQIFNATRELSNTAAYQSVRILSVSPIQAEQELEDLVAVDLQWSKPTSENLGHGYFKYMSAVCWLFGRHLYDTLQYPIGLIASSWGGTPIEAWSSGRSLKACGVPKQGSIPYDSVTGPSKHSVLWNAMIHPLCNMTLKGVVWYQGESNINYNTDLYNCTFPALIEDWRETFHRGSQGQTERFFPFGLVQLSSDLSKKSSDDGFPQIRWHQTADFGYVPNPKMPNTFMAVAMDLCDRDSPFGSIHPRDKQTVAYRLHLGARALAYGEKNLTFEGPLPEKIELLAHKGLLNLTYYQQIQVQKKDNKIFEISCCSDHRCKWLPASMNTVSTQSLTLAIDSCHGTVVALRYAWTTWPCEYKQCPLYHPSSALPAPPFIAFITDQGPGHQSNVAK
TCR CD3 inh: inhibitors of human TCR-CD3 interaction, primary screen, biochemical, fluorescence, TAMRA-labeled TCR probe. AID 651800, 2012. inhibition, % at 9.4 µM. hit rate 0.37% among 360,000. T-cell receptor (TCR); in the data active = inhibition above about 19%;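 note: recombinant mutant TCR 2C K166C tagged with TAMRA read by polarization; 0% = receptor in buffer alone and 100% = receptor with positive control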
rCAG bind conf: small molecules binding CAG repeat RNA – biochemical, fluorescence, confirmation; shares compounds with rCAG binder; r(CAG) RNA repeat, TO-PRO-1 dye displacement fluorescence; inhibition, % at 3 µM; hit rate 70% among 4,300; AID 652065, 2013;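 active = inhibition above a per-plate cutoff, the mean inhibition of sample wells plus 3 SD, cut at about 35% in these data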;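 note: loss of TO-PRO-1 fluorescence as compound displaces dye from 1x1 AA loop RNA; 0% = DMSO only wells and 100% = 100 µM mitoxantrone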
DNA CAG counter: displacement of TO-PRO-1 from CAG DNA duplex, counter-screen for rCAG RNA repeat binder project, biochemical, fluorescence, TO-PRO-1 dye, d(CAG) DNA oligo; hit rate 94% among 4,300; shares compounds with rCAG binder; d(CAG) DNA oligo TO-PRO-1 dye displacement; inhibition, % at 3 µM;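 active = inhibition above its plate's cutoff, the mean test-well inhibition plus 3 SD, cut at about 4.8% in these data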;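 note: 0% = DNA dye mix with DMSO and 100% = 100 µM mitoxantrone; hits displace the dye from DNA and so lower well fluorescence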
* = called active by the depositor.

`CSc1nnc(NC(=O)c2nc(S(=O)(=O)Cc3cccc(C)c3)ncc2Cl)s1` gave PRMT1 FP inh 7, mABHD4 FP 3, rCAG binder 37*, SIAE inh 5, TCR CD3 inh 1, rCAG bind conf 25 and DNA CAG counter 4.5*.
CNC(=O)c1sc(-c2ccccc2)nc1C was read as PRMT1 FP inh 0, mABHD4 FP 4, rCAG binder 1, SIAE inh 3 and TCR CD3 inh -1.
CCc1nnc(NS(=O)(=O)c2ccc(NC(=O)c3cc4ccccc4oc3=O)cc2)s1 was read as PRMT1 FP inh -2, mABHD4 FP -3, rCAG binder 2, SIAE inh 0 and TCR CD3 inh -1.
Screening C[C@H](O)[C@@H]1CN2CCc3c([nH]c4c(-c5ccc6c(c5)OCO6)cccc34)[C@@H]2C[C@@H]1N(C)C(=O)Nc1ccccc1 returned PRMT1 FP inh 2, mABHD4 FP 10, rCAG binder 13 and SIAE inh 5.
For Cn1cnc([N+](=O)[O-])c1Sc1ncn[nH]1 the results were PRMT1 FP inh -3, mABHD4 FP 6, rCAG binder 1, SIAE inh 2 and TCR CD3 inh -12.
`COc1ccc2c(c1)Cc1cc(NC(=O)c3ccccc3-c3ccccc3C(=O)O)ccc1-2` gave PRMT1 FP inh 4, mABHD4 FP 23, rCAG binder 63*, SIAE inh -2, TCR CD3 inh -1, rCAG bind conf 66* and DNA CAG counter 28*.
`COc1ccccc1/C=C1/SC(=O)N(CCC(=O)Nc2ccc(S(=O)(=O)Nc3nccs3)cc2)C1=O` gave PRMT1 FP inh 0, mABHD4 FP -62, rCAG binder 79*, SIAE inh -23, TCR CD3 inh 7, rCAG bind conf 80* and DNA CAG counter 46*.
For NC(=O)N/N=C1\c2ccccc2-c2c(C(N)=O)cccc21 the results were PRMT1 FP inh 3, mABHD4 FP 0, rCAG binder 2, SIAE inh 1 and TCR CD3 inh 2.
`O=C(O)CCc1ccc(-c2ccccc2)n1NC(=O)c1sc2ccccc2c1Cl` gave PRMT1 FP inh 1, mABHD4 FP 3, rCAG binder 57*, SIAE inh 0, TCR CD3 inh 6, rCAG bind conf 32 and DNA CAG counter 11*.
CC(=O)Nc1cc(-c2ccccc2)cn2c(-c3ccc(F)c(Cl)c3)cnc12 was read as PRMT1 FP inh -1, mABHD4 FP -3, rCAG binder 9, SIAE inh 5 and TCR CD3 inh 4.
`Cc1noc(NS(=O)(=O)c2ccc(NC(=O)/C=C/c3ccc(Br)cc3)cc2)c1C` gave PRMT1 FP inh 0, mABHD4 FP -7, rCAG binder 82*, SIAE inh 0, TCR CD3 inh 2, rCAG bind conf 67* and DNA CAG counter 33*.
COC(=O)[C@]1(C)CN(C(=O)OC(C)(C)C)C2=C1C(=O)C[C@@](C)(C(=O)OC(C)(C)C)C2 was read as PRMT1 FP inh 1, mABHD4 FP -2, rCAG binder -1 and SIAE inh 4.
CCCCCCC(=O)Nc1nc(C)c(-c2csc(Nc3cc(Cl)ccc3C)n2)s1 was read as PRMT1 FP inh 2, mABHD4 FP 6, rCAG binder 39*, SIAE inh 7, TCR CD3 inh 0, rCAG bind conf 20 and DNA CAG counter 11*.
`Cc1cc(C)cc(C(=O)Nc2nc3ccccc3[nH]2)c1` gave PRMT1 FP inh -1, mABHD4 FP 18, rCAG binder 6, SIAE inh -3 and TCR CD3 inh -1.
For CCOC(=O)c1ccc(/C=C2/C=C(c3ccccc3)N(c3ccc(Cl)c(C(=O)O)c3)C2=O)cc1 the results were PRMT1 FP inh 2, mABHD4 FP -2, rCAG binder 61*, SIAE inh -8, TCR CD3 inh -2, rCAG bind conf 70* and DNA CAG counter 32*.
